Measured values from PMC6067823 (Organic & biomolecular chemistry, 2018).
Entries after “also recorded” stand apart in the source; their conditions may differ.

Legend:
rat OR-I7 = details: cited from earlier work; for Function at rodent OR-I7 (agonist or antagonist), in words: rat OR-I7, earlier study; for IC50: read-out: IC50 (antagonist, estimated)
mouse OR-I7 [1] = molecular target: T1, mouse OR-I7 (Mus musculus, UniProt Q9QWU6); assay: Hana3A GloSensor cAMP assay, inhibition of response to co-applied 5 µM octanal; type: cell-based; details: for Relative antagonist potency within the series, in words: side-by-side comparison, Figs. 3 and 4
T1 sequence (Q9QWU6 1-327): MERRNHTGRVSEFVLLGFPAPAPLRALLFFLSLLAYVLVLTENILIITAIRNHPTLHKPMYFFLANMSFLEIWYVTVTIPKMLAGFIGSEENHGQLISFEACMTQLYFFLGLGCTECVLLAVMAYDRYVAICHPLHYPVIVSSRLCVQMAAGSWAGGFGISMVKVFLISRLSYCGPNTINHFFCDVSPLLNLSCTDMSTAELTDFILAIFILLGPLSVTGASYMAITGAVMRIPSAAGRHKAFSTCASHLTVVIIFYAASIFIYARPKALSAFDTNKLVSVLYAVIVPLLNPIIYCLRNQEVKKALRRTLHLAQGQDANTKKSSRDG

rat ORs = details: cited from earlier work
mouse OR-I7 [2] = molecular target: T1, mouse OR-I7; assay: Hana3A GloSensor cAMP assay, compounds applied alone; type: cell-based; details: compound applied alone to Hana3A cells expressing mouse OR-I7
How it was run: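 Hana3A cells were co-transfected with Rho-tagged mouse OR-I7 (80 ng/well), RTP1S, M3-R and pGloSensor-22F (10 ng/well each). At 18–24 h they were loaded with 2% GloSensor reagent for 2 h. Test compound was applied alone over a concentration range, and luminescence was read every 90 s for 24 min. Signal at 3–7.5 min was summed, baselined and normalized to octanal. Six replicates per plate, mean ± SEM.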

## CCCCC=O [Compound 3, Pentanal]
Rat OR-I7
  Function at rodent OR-I7 (agonist or antagonist), in words: weak rat OR-I7 antagonist; also recorded: antagonists
Rat OR-I7; rat OR-I7
  IC50: 460 µM

## CC1(CC=O)CCCCC1 [Compound 10]
Mouse OR-I7 [1]; 5 µM octanal
  Relative antagonist potency within the series, in words: unfavorable

## CCCCCCC=O [heptanal]
Rat OR-I7
  Function at rodent OR-I7 (agonist or antagonist), in words: regained their ability to function as agonists

## CCCCCCCC=O [Compound 1, octanal]
Rat ORs
  Number of rat ORs activated: 33–55
Rat OR-I7
  Function at rodent OR-I7 (agonist or antagonist), in words: agonists

## O=CCC12CC3CC(CC(C3)C1)C2 [Compound 12]
Mouse OR-I7 [1]; from estimated IC50s, 5 µM octanal, Fig. 4
  Antagonist potency weaker than compound 9: 3 fold

## O=CCC1CCCCC1 [Compound 2, cyclohexylethanal]
Rat OR-I7
  Function at rodent OR-I7 (agonist or antagonist), in words: antagonists
Rat OR-I7; rat OR-I7
  IC50: 37 µM
Mouse OR-I7 [2]
  Activation of mouse OR-I7 (agonist activity), in words: not a mouse OR-I7 agonist
Mouse OR-I7 [1]; increasing concentrations co-applied with constant 5 µM octanal
  Response to octanal with co-applied compound (antagonism), in words: reduced in a dose-dependent manner

## CCC1(CC=O)CCCCC1 [Compound 11]
Mouse OR-I7 [1]; 5 µM octanal
  Relative antagonist potency within the series, in words: unfavorable

## CCC1CCC(CC=O)CC1 (stereo not shown) [Compound 4, (4-ethylcyclohexyl)ethanal]
Rat OR-I7
  Function at rodent OR-I7 (agonist or antagonist), in words: agonists

## CCC(CC)(CC)CC=O [Compound 8]
Mouse OR-I7 [1]; 5 µM octanal
  Relative antagonist potency within the series, in words: progressively decreased potency

## CCC(C)CC=O (stereo not shown) [Compound 5]
Mouse OR-I7 [1]; from estimated IC50s, 5 µM octanal, Fig. 3
  Increase in antagonist potency relative to pentanal: 5 fold

## CC(C)=CCC[C@@H](C)CC=O (racemic) [citronellal]
Rat OR-I7; rat OR-I7
  Agonist activity at rat OR-I7 compared with octanal, in words: almost as good a rat OR-I7 agonist as octanal
